# Screens as filed in PubChem BioAssay.
# PKD1 inh – inhibitors of human PKD1 kinase, biochemical, fluorescence polarization. PKD1 kinase fluorescence polarization assay. inhibition, % (test concentration not listed). actives 0.056% (n = 200,000). AID 797, 2007
# Rad51 HR inh – human RAD51 strand exchange inhibitors, primary screen, biochemical, fluorescence. hRad51 DNA strand exchange, fluorescence dequenching. inhibition, % at 10 µM. actives 0.085% (n = 200,000). AID 1385, 2008;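 active = inhibition above 40% at the single screening dose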;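 also: 0% = DMSO control wells and 100% = blanks with heterologous ssDNA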
#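 System: hRad51 filaments on single-stranded DNA; reagent: Fluorescein- and BHQ1-tagged 47-mer duplex; compound dosing: one concentration, 10 µM final; timing: filaments 15 min 37 °C, then compound 30 min; measured by: fluorescein emission 520 nm, excitation 485 nm; benchmarks: per-plate controls and blanks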
# Wee1 degr inh – Wee1 degradation inhibitors, primary screen, cell-based, HeLa, Wee1K328M-luciferase, luminescence; Wee1-like protein kinase (Homo sapiens), P30291; HeLa Luc-Wee1K328M stability; 100% = proteasome inhibitor MG132 effect; reporter increase, % at 5 µM; actives 1.2% (n = 220,000); AID 1321, 2008;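 active = activation above the mean of all tested compounds plus 3 SD, set per screening run, cut at about 8.8% in these data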;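 also: cells exposed to compound for 20 h before luminescence read; 0% = DMSO alone and 100% = MG132 at 30 µM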
# Target sequence (P30291 whole entry K328M): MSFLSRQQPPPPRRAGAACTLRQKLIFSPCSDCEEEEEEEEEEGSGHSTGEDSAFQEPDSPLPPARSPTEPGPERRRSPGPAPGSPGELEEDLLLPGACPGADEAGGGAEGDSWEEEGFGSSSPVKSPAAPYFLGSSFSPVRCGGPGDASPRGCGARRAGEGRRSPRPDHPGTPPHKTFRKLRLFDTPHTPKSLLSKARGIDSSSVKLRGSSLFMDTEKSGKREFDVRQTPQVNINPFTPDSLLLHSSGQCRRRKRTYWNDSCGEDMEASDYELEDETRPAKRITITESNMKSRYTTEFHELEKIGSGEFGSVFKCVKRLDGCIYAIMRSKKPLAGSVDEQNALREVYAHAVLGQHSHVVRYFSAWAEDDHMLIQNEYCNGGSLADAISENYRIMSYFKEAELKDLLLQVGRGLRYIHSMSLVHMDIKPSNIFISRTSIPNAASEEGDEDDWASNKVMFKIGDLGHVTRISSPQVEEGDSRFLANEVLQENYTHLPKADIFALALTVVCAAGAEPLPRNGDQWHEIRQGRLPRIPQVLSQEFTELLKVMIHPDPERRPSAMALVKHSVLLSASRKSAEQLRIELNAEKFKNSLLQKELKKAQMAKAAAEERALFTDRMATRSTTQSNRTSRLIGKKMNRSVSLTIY
# CHOP inh – inhibitors of CHOP promoter induction, primary screen, cell-based, unfolded protein response, luciferase reporter | actives 3.8% (n = 220,000) | inhibition, % at 10 µM | CHO-K1 CHOP-promoter luciferase, tunicamycin-induced, 15-18 h;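 active = compounds that reduced the stress-induced luciferase reporter signal by more than about 70% of percent inhibition, limit read from the data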;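 also: 0% = tunicamycin plus vehicle and 100% = wells without tunicamycin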
# Arbovirus inh – antivirals against arbovirus infection, primary screen, cell-based, full library, 10K replicate subset; arbovirus infection cell-based antiviral screen; inhibition, % at 10 µM; actives 0.37% (n = 200,000); AID 1251, 2008; in the data active = inhibition above about 30%
# Lmaj promast – Leishmania major promastigote growth inhibition, primary screen; inhibition, % at 10 µM; Leishmania major promastigotes, resazurin fluorescence viability; actives 9% (n = 200,000);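 also: promastigotes grown with compound for 44 hours at 28 °C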
# An asterisk follows results filed as active; nt = no result shown. An excerpt weighted towards active compounds, which were near 12% of everything screened. Rule as the data show it, unless noted: active = inhibition above about 50%; inactive = the rest.
SMILES,PKD1 inh,Rad51 HR inh,Wee1 degr inh,CHOP inh,Arbovirus inh,Lmaj promast
COCCNC(=O)C1CCCN(S(=O)(=O)c2c(C)noc2/C=C/c2cccs2)C1 (stereo not drawn),nt,13,3,30,nt,nt
CCCCC1=CC2=C(c3ccco3)C(=O)C(C)(OC(=O)c3ccc(OC)cc3)C(=O)C2=CN1CC1CC1 (stereo not drawn),nt,-5,nt,90*,nt,nt
CCOc1ccc2cc(C3CC(c4ccco4)=NN3S(C)(=O)=O)c(=O)[nH]c2c1 (stereo not drawn),nt,-11,2,4,nt,nt
Cc1nc(Nc2cccc(O)c2)c2c3c(sc2n1)CCC3,nt,-13,0,11,nt,nt
Fc1ccc(Cn2ccc(-c3cnc(-c4ccccc4)s3)n2)cc1,-6,10,2,80*,17,-9
COC(=O)c1ccc(CN2CCN(CCC(C)C)C(CCO)C2)cc1 (stereo not drawn),1,5,-1,-1,-12,62*
C[C@@H]1CN(C2CCN(Cc3nc(CC4CC4)no3)CC2)C[C@H](C)O1,-3,-2,1,9,2,86*
N/C(COc1cc(Cl)cc(Cl)c1)=N\O,nt,-4,-3,13,nt,nt
Cc1ccc(-n2[nH]c(C)c(C=Nc3ccc(Br)cn3)c2=O)cc1,0,-6,1,80*,-15,-9
CC1=C(C(=O)OC2CCCC2)C(c2ccc(C)o2)C2=C(CC(c3cccs3)CC2=O)N1 (stereo not drawn),-7,-3,3,61,-4,83*
Cc1ccc(Nc2[nH]c(=O)c3ccccc3c2C(=O)c2ccccc2)cc1,nt,-10,nt,nt,nt,nt
CC(C)N1C(=O)S/C(=C/c2ccc(Sc3nc4ccccc4[nH]3)o2)C1=O,-7,5,0,70*,-19,83*
COc1ccc(C(=O)Oc2c(CN3CCOCC3)cc(Cl)c3cccnc23)cc1,2,0,0,-7,-14,97*
CCN1CCN(CCc2nc3cc([N+](=O)[O-])ccc3n2C)CC1,nt,nt,9.3*,6,nt,nt
CCc1ccccc1NC(=O)c1ccc(CN2CCC(Cc3ccccc3)CC2)cc1,-6,-14,2,63,-28,80*
C/C(=N\Nc1nnc(-c2ccccc2)c(-c2ccccc2)n1)c1cccc([N+](=O)[O-])c1,-257,-1,-1,78*,-8,2
COc1cc(/C=N/NC(=O)CN2CCCCC2)ccc1OCc1ccccc1,-5,4,4,18,7,95*
O=C1c2ccccc2-c2ncnc3cccc1c23,-7,nt,0,nt,nt,37
CC(C)CC(C(=O)OCC(=O)Nc1ncc(Cl)cc1Cl)N1C(=O)c2ccccc2C1=O (stereo not drawn),-4,2,11*,10,10,-6
Cn1c(SCC(=O)Nc2ccccc2)nnc1-c1ccc2nonc2c1,nt,3,-1,7,nt,nt
Cc1noc(C)c1COC(=O)C(c1ccccc1)c1ccccc1,-2,1,6,18,-5,-8
Cc1csc2nc3cc(C(N)=O)ccc3c(=O)n12,nt,8,nt,-19,nt,nt
COc1cccc(/C=C/C(=O)Nc2ccc(OC)nc2)c1,-8,nt,0,-12,3,47
Cc1cccc(OCC(=O)N2CCC(N3CCCCCC3)CC2)c1,11,-9,5,-20,5,92*
CCOC(=O)c1c(-c2ccccc2)csc1NC(=O)CCN1C(=O)c2ccccc2C1=O,-9,-2,0,37,3,1
SMILES,PKD1 inh,Rad51 HR inh,Wee1 degr inh,CHOP inh,Arbovirus inh,Lmaj promast
COc1cc(C(=O)Oc2c(CN3CCOCC3)cc(Cl)c3cccnc23)cc(OC)c1OC,-9,nt,1,29,-2,100*
C=CCC(C)(NCc1ccccc1)c1ccc(C)cc1 (stereo not drawn),-6,8,3,75*,1,69*
N#Cc1ccccc1S(=O)(=O)N1CCN(CC(O)c2ccccc2)CC1 (stereo not drawn),3,1,-1,9,3,-5
CS(=O)(=O)N(CC(O)Cn1c2ccccc2c2ccccc21)c1ccccc1 (stereo not drawn),4,0,0,-3,42*,6
Fc1ccc(-n2cc(-c3ccccc3)c3c(N4CCOCC4)ncnc32)cc1,-6,3,-1,70*,-22,3
Cc1cc(-c2nn(-c3ccccc3F)cc2CN2CCC(C(N)=O)CC2)c(C)s1,5,nt,-3,7,-1,1
Cc1ccc(C)c(NC(=S)NC2CC3CCCC(C2)N3CC(C)C)c1 (stereo not drawn),-15,0,-1,-7,-6,65*
CCN(CC)S(=O)(=O)c1ccc(-c2nnc(SCc3nnc(-c4ccccc4)o3)o2)cc1,-4,2,4,57,-18,6
CCN1CCCc2cc(CN(CCN3CCOCC3)C(=S)Nc3cccc(OC)c3)ccc21,-4,-1,-5,-5,6,21
COc1cccc(Nc2cc(C)nc3ccccc23)c1,-5,-29,-1,-9,4,88*
O=C(c1cn(-c2ccccc2)nc1-c1ccc(F)cc1)N1CCOCC1,-4,5,1,9,1,-7
CC(C)n1c(-c2ccc(N(C)C)cc2)nc2ccccc21,-1,-6,0,24,22,50*
N#CCSc1nnc(-c2ccccc2O)n1Cc1ccccc1,4,1,11*,4,3,-1
NCC/C=C1/c2ccccc2CSc2ccccc21,-2,-4,1,16,-36,54*
O=C1COc2ccc(-c3csc(=Nc4ccc(OC(F)F)cc4)n3CC3CCCO3)cc2N1 (stereo not drawn),-1,-1,0,78*,-8,99*
O=C(CN1C(=O)CSc2ccc(S(=O)(=O)N3CCOCC3)cc21)NCCCN1CCc2ccccc2C1,-4,-1,2,-5,5,-7
COc1cccc2sc(NN)nc12,-7,3,0,-6,37*,60*
Cc1cc(/C=N/NC(N)=S)c(C)n1-c1ccc(Cl)c(Cl)c1,-7,4,-3,27,-7,100*
Cc1c(C(=O)N(Cc2ccc(N(C)C)cc2)C2CCS(=O)(=O)C2)oc2ccccc12 (stereo not drawn),nt,nt,-2,8,nt,nt
O=C(NCc1ccco1)c1cccs1,-5,19,8,76*,-5,-4
OCCN1CCN(CCCN2c3ccccc3Sc3ccc(Cl)cc32)CC1,-6,2,0,8,-44,96*
COc1ccccc1C(=O)NCc1ccccn1,0,10,-3,-4,-9,-3
